Source: PubChem (several laboratories)
Only some compounds are listed: those with a hit (about 0.99% of all), similar ones and a draw of the others.
GRK2 inh: inhibitors of human GRK2 displacing RNA aptamer; 330,000 compounds, 0.59% hits; inhibition of aptamer binding, % at 10 µM; AID 488847; P25098; bead flow cytometry, FAM-aptamer displacement from GRK2;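 active = inhibition of aptamer binding above 40%, roughly 3 SD of noise, on plates passing a quality check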;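 note: median bead fluorescence of bound FAM aptamer so fluorescent compounds give negative values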
Tn7 DDE FP: DD(E)-Tn7 binding inhibition, primary FP screen. FP displacement of FITC-Tn7 peptide from fibrin DD(E); 0% = median of compound wells per plate. inhibition, % at 8.3 µM. 370,000 compounds, 0.13% hits;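 active = inhibition above the mean of compounds falling within the control limits plus 3 SD of them, cut at about 14% in these data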;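 note: 0% = plate median of compound wells and 100% = 10 µM Aha-Tn7 peptide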
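Also added: labelled Tn7 tracer, 0.1 µM; Assay system: human fibrin DD(E) protein; Amount: 2 µM fibrin DD(E); Schedule: 10 min compound pre-incubation, 3 h probe incubation at room temperature; Repeats: one replicate per compound; Read-out basis: percent inhibition; Measured by: fluorescence polarization of the labelled Tn7 tracer.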
Tn6 DDE FP: disrupts Tn6 cyclic peptide binding to fibrin D-Dimer-E complex; P02675; Fibrin DD(E) TRITC-Tn6 fluorescence polarization displacement; inhibition, % at 8.3 µM; 370,000 compounds, 0.21% hits; AID 720509;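 active = inhibition above a per-campaign cutoff: mean of compounds within control limits plus 3 SD, cut at about 15% in these data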;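 note: 0% = median of all compound wells on the plate and 100% = blocking peptide control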
Ins promoter up: MIN6 insulin promoter up-regulation; MIN6 insulin promoter-GFP reporter, high-content imaging; active compounds read high; z-score at 5 µM; 190,000 compounds, 0.3% hits; AID 1625;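 active = z-score above 3 at 5 µM with at least 500 cells counted in the well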
ABCB1 inh: human ABCB1 inhibition, ABCG2 as counter-screen. CCRF-Adr cells, JC-1 efflux, flow cytometry. P08183. inhibition, % at 6.6 µM. AID 1326. 190,000 compounds, 0.067% hits; in the data active = inhibition above about 40%;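 note: 0% = vehicle and 100% = reference inhibitor; higher value means more JC-1 retained so stronger ABCB1 efflux block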
ABCG2 inh: human ABCG2 inhibition, ABCB1 as counter-screen. IgMXP3 cells, JC-1 efflux, flow cytometry. inhibition, % at 6.6 µM. 190,000 compounds, 0.1% hits. AID 1325;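 active = inhibition above 80%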;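 note: 0% = DMSO and 100% = nicardipine control wells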
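Assay system – ABCG2 IgMXP3 and barcoded ABCB1 CCRF-Adr cell mix · Input – 3 million cells/mL in well · Reagent – JC-1 fluorescent substrate · Compound – single test compound dose, 6.6 µM final · Timing – 10 min exposure at 25 °C with rotation, no wash · Detection – flow cytometry of retained JC-1 fluorescence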
DDE Tn6 FP ctr: counter-screen hit for Tn6 peptide-fibrin DD(E) binding disruption. shares compounds with Tn6 DDE FP. inhibition, % at 8.3 µM. 680 compounds, 2% hits. TRITC-Tn6 fluorescence polarization displacement; 0% = median of compound wells, not DMSO. AID 720621;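 active = inhibition above the mean of test compounds lying between the control limits plus 3 SD of those, cut at about 14% in these data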;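 note: 0% = median of compound wells and 100% = wells with Aha-Tn7 blocking peptide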
Tn6 DDE conf: DD(E)-Tn6 binding inhibition, FP confirmation; shares compounds with Tn6 DDE FP; inhibition, % at 8.3 µM; 680 compounds, 10% hits; FP displacement of TRITC-Tn6 peptide from DD(E); 0% = per-plate median of test wells;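 active = inhibition above the mean of compounds lying within the control limits plus 3 SD, cut at about 16% in these data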;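 note: 100% = high control wells holding a competing inhibitor peptide at 10 µM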
* = called active by the depositor.

`CC(C)[C@H](N)C(=O)N[C@@H](Cc1ccccc1)C(=O)N1CCC2CCN(S(=O)(=O)c3ccccc3)CC21` (some centres undefined) gave Tn7 DDE FP 0.4 and Tn6 DDE FP 1.9.
For CCCN1CCc2c(sc(NC(=O)CCS(=O)(=O)c3ccccc3)c2C(N)=O)C1 the results were GRK2 inh 1.0, Tn7 DDE FP -6.1 and Tn6 DDE FP 0.8.
CCOc1ccccc1N(CC(=O)N1CCCC1)S(C)(=O)=O was read as GRK2 inh 0.0, Tn7 DDE FP 11.2, Tn6 DDE FP 15.7*, DDE Tn6 FP ctr 0.6 and Tn6 DDE conf 1.0.
For COc1cccc(CNC(=O)c2ccc(S(=O)(=O)N3CCOCC3)cc2)c1 the results were Tn7 DDE FP 2.5 and Tn6 DDE FP -6.2.
For Nn1c(SCC(=O)Nc2ccc(S(=O)(=O)Nc3nccs3)cc2)nnc1-c1ccco1 the results were Tn7 DDE FP -0.7 and Tn6 DDE FP -3.5.
`COc1cccc(N2CCN(C(=O)c3ccc(N4C(=O)NC5CC4(C)Oc4ccccc45)cc3)CC2)c1` (centres undefined) gave GRK2 inh 0.0, Tn7 DDE FP 2.2, Tn6 DDE FP 4.2, Ins promoter up 0.78, ABCB1 inh -0.6 and ABCG2 inh -1.2.
CCCCNC(=O)N1CCN(C(=O)c2ccco2)CC1 was read as GRK2 inh 6.0, Tn7 DDE FP 4.7, Tn6 DDE FP 7.8, Ins promoter up 1.4, ABCB1 inh 0.9 and ABCG2 inh 0.1.
CCC(Sc1nc2ncccc2[nH]1)C(=O)NC1CCCC1 (centres undefined) was read as GRK2 inh 0.0, Tn7 DDE FP -1.2, Tn6 DDE FP 18.0*, DDE Tn6 FP ctr 0.5 and Tn6 DDE conf -1.3.
COc1ccc2c(CC#N)c[nH]c2c1 was read as GRK2 inh 3.0, Tn7 DDE FP 2.0, Tn6 DDE FP 15.7*, Ins promoter up -0.32, ABCB1 inh 0.3, ABCG2 inh 2.5, DDE Tn6 FP ctr 1.9 and Tn6 DDE conf 2.3.
`Cc1nn(C)c(C)c1N1C(=O)c2cccc3c(N)ccc(c23)C1=O` gave GRK2 inh 4.0, Tn7 DDE FP 5.1, Tn6 DDE FP 19.4*, Ins promoter up 2.47, ABCB1 inh 1.2, ABCG2 inh 7.5, DDE Tn6 FP ctr 11.8 and Tn6 DDE conf 2.7.
For C=C(C)C(=O)N1CC2(CC(c3cccc(NC(=O)CC(c4ccccc4)c4ccccc4)c3)=NO2)C[C@H]1C(N)=O (some centres undefined) the results were GRK2 inh 6.0, Tn7 DDE FP 3.8, Tn6 DDE FP 15.2*, Ins promoter up 1, DDE Tn6 FP ctr 2.4 and Tn6 DDE conf 2.5.
For O=C(CSc1ccc(-c2nc3ccccc3[nH]2)cn1)Nc1ccc(S(=O)(=O)NC2CC2)cc1 the results were GRK2 inh 0.0, Tn7 DDE FP -4.1, Tn6 DDE FP 182.5*, Ins promoter up -0.57, ABCB1 inh -1.4, ABCG2 inh -8.5, DDE Tn6 FP ctr 8.8 and Tn6 DDE conf -12.3.
For Cc1cc2ccccc2n1CCNC(=O)Cc1ccccc1 the results were GRK2 inh 35.0, Tn7 DDE FP 10.8, Tn6 DDE FP 25.6*, Ins promoter up -1.01, ABCB1 inh 0.8, ABCG2 inh 3.0, DDE Tn6 FP ctr -5.9 and Tn6 DDE conf -3.8.
Screening CCOCCCn1c(=S)[nH]c2cc(C(=O)NCC(OC)OC)ccc2c1=O returned GRK2 inh 0.0, Tn7 DDE FP -3.4, Tn6 DDE FP 15.7*, Ins promoter up 1.44, ABCB1 inh 0.4, ABCG2 inh 7.0, DDE Tn6 FP ctr -7.6 and Tn6 DDE conf -14.7.
CC(C)CC1=NN2C(=N)/C(=C\c3coc4ccccc4c3=O)C(=O)N=C2S1 was read as Tn7 DDE FP -5.9, Tn6 DDE FP -11.5, Ins promoter up -0.39, ABCB1 inh 1.0 and ABCG2 inh 6.3.
For CC1(C(=O)NS(=O)(=O)c2cccc(Cl)c2)CCN1C(=O)Cc1cc(F)ccc1F (centres undefined) the results were Tn7 DDE FP -1.9, Tn6 DDE FP 16.1*, DDE Tn6 FP ctr -2.4 and Tn6 DDE conf -3.5.
`CCN1/C(=C2\SC(=S)N(Cc3ccccc3)C2=O)Sc2ccccc21` gave GRK2 inh 0.0, Tn7 DDE FP 2.2, Tn6 DDE FP -0.2, Ins promoter up -0.1, ABCB1 inh -0.9 and ABCG2 inh -3.8.
COc1ccc(S[C@]2(C(=O)N3CCN(C(C)=O)CC3)CC(=O)N(C(=O)Nc3ccc(C)c(Cl)c3)[C@@H]2c2ccc(OC)cc2)cc1 was read as Tn7 DDE FP -3.1 and Tn6 DDE FP 0.2.
O[C@H](COc1cccc(C(F)(F)F)c1)CN1CCC(C(O)(c2ccccc2)c2ccccc2)CC1 was read as Tn7 DDE FP -3.1 and Tn6 DDE FP 2.8.
For Cc1cc2cc(CNC(=O)c3ccc(S(=O)(=O)N(C)C)cc3)ccc2n1C the results were GRK2 inh 31.0, Tn7 DDE FP -1.5, Tn6 DDE FP 65.4*, Ins promoter up 0.18, ABCB1 inh 0.4, ABCG2 inh 1.1, DDE Tn6 FP ctr 5.0 and Tn6 DDE conf 14.2.
For Cc1ccc(CNC(=O)OC(C)(C)C)c(/C=C/S(=O)(=O)NCc2ccc(F)cc2)c1 the results were Tn7 DDE FP -0.8 and Tn6 DDE FP -3.8.
For Cn1c(N2CCN(C(=O)NCc3ccccc3)CC2)nc2ccccc21 the results were GRK2 inh 0.0, Tn7 DDE FP -4.6, Tn6 DDE FP -2.4, Ins promoter up -0.03, ABCB1 inh 3.8 and ABCG2 inh 10.2.
For CC(=O)Nc1sc2c(c1-c1nc3ccccc3s1)CCOC2 the results were Tn7 DDE FP -1.2, Tn6 DDE FP 15.7*, DDE Tn6 FP ctr 11.3 and Tn6 DDE conf 7.1.
Screening O=C(CSc1nnc(-c2ccc(Cl)cc2)n1-c1ccccc1)NN=Cc1c[nH]c2ccccc12 returned Tn7 DDE FP -7.7 and Tn6 DDE FP -5.9.
O=C(CSc1nnc(CNC(=O)c2ccco2)o1)NC1CCCC1 was read as GRK2 inh 2.0, Tn7 DDE FP 7.5, Tn6 DDE FP 15.9*, Ins promoter up 1.27, ABCB1 inh -0.2, ABCG2 inh -0.8, DDE Tn6 FP ctr -0.1 and Tn6 DDE conf -2.8.
Screening O=C(Nc1cccc(F)c1)c1ccc(-n2cncn2)c2ccoc12 returned Tn7 DDE FP 1.5, Tn6 DDE FP 16.4*, DDE Tn6 FP ctr 8.2 and Tn6 DDE conf -5.7.
